Laboratory results reported in ChEMBL document CHEMBL3576819, “Design, synthesis, biological evaluation and molecular docking studies of phenylpropanoid derivatives as potent anti-hepatitis B virus agents” (Eur J Med Chem, 2015).

Key:
[1] = Cytotoxicity against human HepG2.2.15 cells assessed as cell death after 9 days by MTT assay; assay type: cell-based, HepG2 2.2.15
Summary of the method: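 HepG2.2.15 cells (MEM, 10% FBS, 380 µg/ml G418, 37 °C, 5% CO2) seeded at 1×10^5 cells/ml, cultured 24 h, then exposed to various drug concentrations; drug-containing medium renewed every 3 d. OD read at 450 nm after 9 days; percent cell death calculated; CC50 = concentration killing 50% of cells. Means of at least two experiments.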

[2] = tested on: Hepatitis B virus; test: Antiviral activity against Hepatitis B virus infected in human HepG2.2.15 cells assessed as inhibition of HBsAg secretion by ELISA; assay type: functional, organism-based; settings: HepG2 2.2.15
Summary of the method: (§1)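 HepG2.2.15 cells (MEM, 10% FBS, 380 µg/ml G418) seeded at 1×10^5 cells/ml, held 24 h at 37 °C, then treated with various drug concentrations; medium with drug renewed every 3 d for up to 9 d. Culture medium sampled on days 3, 6 and 9, stored at -20 °C, and assayed for secreted antigen. Lamivudine as positive control; IC50 = 50% inhibition of secretion; means of at least two experiments.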

[3] = Selectivity index, ratio of CC50 for human HepG2.2.15 cells to IC50 for Hepatitis B virus infected in human HepG2.2.15 cells assessed as inhibition of HBsAg secretion; assay type: functional
Summary of the method: (§2)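 Selectivity index computed as CC50/IC50, with CC50 from cell death of HepG2.2.15 cells after 9 days of treatment (OD 450 nm) and IC50 from 50% inhibition of HBeAg or HBsAg secretion in the same cells; medium with drug renewed every 3 d.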

[4] = tested on: Hepatitis B virus; test: Antiviral activity against Hepatitis B virus infected in human HepG2.2.15 cells assessed as inhibition of HBeAg secretion by ELISA; assay type: functional, organism-based; settings: HepG2 2.2.15; summary of the method: as §1
[5] = Selectivity index, ratio of CC50 for human HepG2.2.15 cells to IC50 for Hepatitis B virus infected in human HepG2.2.15 cells assessed as inhibition of HBeAg secretion; assay type: functional; summary of the method: as §2

Row | SMILES | CC50 at 216 h [1] [µM] | IC50 [2] [µM] | Ratio CC50/IC50 [3] | IC50 [4] [µM] | Ratio CC50/IC50 [5]
1 | COc1ccc(C=O)cc1OC [3,4-DIMETHOXYBENZALDEHYDE] | > 1500 | – | – | – | –
2 | COc1ccc(/C=C/C(=O)O)cc1OC [O,O'-DIMETHYLCAFFEIC ACID] | 535 | > 600 | <0.89 | > 600 | <0.89
3 | O=Cc1ccc2c(c1)OCO2 [PIPERONAL] | 1290 | – | – | – | –
4 | COc1cc(/C=C/C(=O)O)cc(OC)c1OC [SINAPIC ACID METHYL ETHER] | 834 | > 600 | <1.39 | > 600 | <1.39
